Laboratory results taken from ChEMBL document CHEMBL1155581, “A-Type proanthocyanidin trimers from cranberry that inhibit adherence of uropathogenic P-fimbriated Escherichia coli” (J Nat Prod, 2000).
The source made the active and inactive calls. The calls are words filed in the database; no cut-off is given here.

How the values were obtained:
Type in all cases: functional, organism-based
Escherichia coli [1] = experiment: Antiadherent activity against P-fimbriated Escherichia coli in human erythrocyte assessed as suppression of agglutination using latex beads coated with P receptor analogue at 2.4 mg/ml
Outline: (§1)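 Uropathogenic P-fimbriated E. coli from patient urine, grown in tryptose broth 16 h at 37 °C, then overnight on CFA plates. Washed cells at 5 × 10^8/mL in PBS pH 7.0. Compounds in PBS neutralized with 1 N NaOH, 2-fold serial dilutions, 30 µL with 10 µL bacteria for 10 min at RT with shaking. 3% A1 Rh+ human RBCs or P-receptor-coated latex beads added separately, 20 min RT. Agglutination suppression scored microscopically (+/−).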

Escherichia coli [2] = experiment: Antiadherent activity against P-fimbriated Escherichia coli in human erythrocyte assessed as suppression of agglutination using latex beads coated with P receptor analogue at 1.2 mg/ml; outline: as §1
Escherichia coli [3] = experiment: Antiadherent activity against P-fimbriated Escherichia coli in human erythrocyte assessed as suppression of agglutination using latex beads coated with P receptor analogue at 0.6 mg/ml; outline: as §1
Escherichia coli [4] = experiment: Antiadherent activity against P-fimbriated Escherichia coli in human erythrocyte assessed as suppression of agglutination using latex beads coated with P receptor analogue at 0.3 mg/ml; outline: as §1
Escherichia coli [5] = experiment: Antiadherent activity against P-fimbriated Escherichia coli in human erythrocyte assessed as suppression of agglutination using latex beads coated with P receptor analogue at 0.15 mg/ml; outline: as §1

Row | Structure (SMILES) | Activity (Escherichia coli [1]) | Activity (Escherichia coli [2]) | Activity (Escherichia coli [3]) | Activity (Escherichia coli [4]) | Activity (Escherichia coli [5])
1 | Oc1cc(O)c2c(c1)O[C@@]1(c3ccc(O)c(O)c3)Oc3cc(O)c4c(c3[C@@H]2[C@H]1O)O[C@H](c1ccc(O)c(O)c1)[C@H](O)C4 | Active | inactive | inactive | inactive | inactive
2 | Oc1cc(O)c2c(c1)O[C@H](c1ccc(O)c(O)c1)[C@H](O)[C@H]2c1c(O)cc(O)c2c1O[C@H](c1ccc(O)c(O)c1)[C@H](O)C2 | inactive | inactive | inactive | inactive | inactive
3 | Oc1cc(O)c2c(c1)O[C@H](c1ccc(O)c(O)c1)[C@H](O)C2 | inactive | inactive | inactive | inactive | inactive
4 | Oc1cc(O)c2c(c1)O[C@@]1(c3ccc(O)c(O)c3)Oc3cc(O)c4c(c3[C@@H]2[C@H]1O)O[C@H](c1ccc(O)c(O)c1)[C@H](O)[C@H]4c1c(O)cc(O)c2c1O[C@H](c1ccc(O)c(O)c1)[C@H](O)C2 [CINNAMTANNIN B1] | Active | Active | Active | Active | Not Active
5 | Oc1cc(O)c2c(c1)O[C@H](c1ccc(O)c(O)c1)[C@H](O)[C@H]2c1c(O)cc2c(c1O)[C@@H]1c3c(cc(O)c4c3O[C@H](c3ccc(O)c(O)c3)[C@H](O)C4)O[C@](c3ccc(O)c(O)c3)(O2)[C@@H]1O | Active | Active | Active | Active | inactive
6 | Oc1cc(O)c2c(c1)O[C@H](c1ccc(O)c(O)c1)[C@H](O)[C@H]2c1c(O)cc(O)c2c1O[C@@]1(c3ccc(O)c(O)c3)Oc3cc(O)c4c(c3[C@@H]2[C@H]1O)O[C@H](c1ccc(O)c(O)c1)[C@H](O)C4 | Active | Active | Active | inactive | inactive
